Assay results from ChEMBL document CHEMBL1154428, “Cloning, nucleotide sequencing, and analysis of the AcrAB-TolC efflux pump of Enterobacter cloacae and determination of its involvement in antibiotic resistance in a clinical isolate” (2007).
Converted amounts (≈) assume the structure as drawn.

Columns and labels:
Enterobacter cloacae [1] = assay: Antibacterial activity against drug-resistant AcrAB-TolC efflux pump deficient Enterobacter cloacae EcdeltaacrA isolate expressing pAP2 plasmid containing Enterobacter cloacae acrA gene by Etest; format: functional
Enterobacter cloacae [2] = assay: Antibacterial activity against drug-resistant AcrAB-TolC efflux pump deficient Enterobacter cloacae EcdeltaacrA isolate expressing pACYC184 plasmid by Etest; format: functional
Enterobacter cloacae [3] = assay: Antibacterial activity against drug-resistant AcrAB-TolC efflux pump deficient Enterobacter cloacae EcdeltaacrA isolate expressing pBGS18 plasmid by Etest; format: functional
Enterobacter cloacae [4] = assay: Antibacterial activity against drug-resistant AcrAB-TolC efflux pump deficient Enterobacter cloacae EcdeltaacrA isolate in presence of 20 ug/ml efflux pump inhibitor Phe-Arg-beta-naphthylamide by Etest; format: functional
Enterobacter cloacae [5] = assay: Antibacterial activity against drug-resistant AcrAB-TolC efflux pump deficient Enterobacter cloacae EcdeltaacrA isolate expressing pAP3 plasmid containing Enterobacter aerogenes acrR gene by Etest; format: functional
Enterobacter cloacae [6] = assay: Antibacterial activity against drug-resistant Enterobacter cloacae EcDC64 isolate expressing pAP1 containing Escherichia coli ampD by Etest; format: functional
Enterobacter cloacae [7] = assay: Antibacterial activity against drug-resistant Enterobacter cloacae EcDC64 isolate expressing AcrAB-TolC efflux pump in presence of 20 ug/ml efflux pump inhibitor Phe-Arg-beta-naphthylamide by Etest
Enterobacter cloacae [8] = assay: Antibacterial activity against drug-resistant Enterobacter cloacae EcDC64 isolate expressing AcrAB-TolC efflux pump by Etest; format: functional
Enterobacter cloacae [9] = assay: Antibacterial activity against drug-resistant AcrAB-TolC efflux pump deficient Enterobacter cloacae EcdeltaacrA isolate by Etest; format: functional
Enterobacter cloacae [10] = assay: Antibacterial activity against drug-resistant AcrAB-TolC efflux pump deficient Enterobacter cloacae EcdeltaacrA isolate expressing pAP2 plasmid containing Enterobacter cloacae acrA gene by broth microdilution method; format: functional
Outline: (§1)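 Broth microdilution MICs for detergents and dyes (SDS, sodium cholate, sodium deoxycholate, acriflavine, ethidium bromide, Triton X-100, crystal violet). E. cloacae inoculum 5 × 10^5 CFU/ml, incubated 16 to 20 h at 37°C. The MIC was the lowest concentration giving complete growth inhibition. The acrA knockout carries a kanamycin-resistance insertion made by Red-mediated recombination.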

Enterobacter cloacae [11] = assay: Antibacterial activity against drug-resistant AcrAB-TolC efflux pump deficient Enterobacter cloacae EcdeltaacrA isolate by broth microdilution method; format: functional; outline: as §1
Enterobacter cloacae [12] = assay: Antibacterial activity against drug-resistant AcrAB-TolC efflux pump deficient Enterobacter cloacae EcdeltaacrA isolate expressing pACYC184 plasmid by broth microdilution method; format: functional; outline: as §1
Enterobacter cloacae [13] = assay: Antibacterial activity against drug-resistant Enterobacter cloacae EcDC64 isolate expressing pBGS18 plasmid by broth microdilution method
Enterobacter cloacae [14] = assay: Antibacterial activity against drug-resistant Enterobacter cloacae EcDC64 isolate expressing AcrAB-TolC efflux pump by broth microdilution method; format: functional; outline: as §1
Enterobacter cloacae [15] = assay: Antibacterial activity against drug-resistant Enterobacter cloacae EcDC64 isolate expressing pAP3 plasmid containing Enterobacter aerogenes acrR gene by broth microdilution method
Enterobacter cloacae [16] = test system: Enterobacter cloacae
Enterobacter cloacae [17] = test system: Enterobacter cloacae; remark: listed apart in the source
Enterobacter cloacae [18] = test system: Enterobacter cloacae; remark: listed apart in the source
Enterobacter cloacae [19] = test system: Enterobacter cloacae; remark: listed apart in the source
Enterobacter cloacae [20] = test system: Enterobacter cloacae; remark: listed apart in the source
Enterobacter cloacae [21] = details: EcDC64
Enterobacter cloacae [22] = test system: Enterobacter cloacae; remark: listed apart in the source

Which results are given for `C[C@@H](O)[C@H]1C(=O)N2C(C(=O)O)=C(S[C@@H]3CN[C@H](C(=O)N(C)C)C3)[C@H](C)[C@H]12` [MEROPENEM]?
MIC (Enterobacter cloacae [1]): > 32 µg/mL; MIC (Enterobacter cloacae [2]): > 32 µg/mL; MIC (Enterobacter cloacae [3]): > 32 µg/mL; MIC (Enterobacter cloacae [4]): 1 µg/mL; MIC (Enterobacter cloacae [5]): 24 µg/mL (≈ 62.6 µM); MIC (Enterobacter cloacae [6]): 0.75 µg/mL (≈ 1.96 µM); MIC (Enterobacter cloacae [7]): 32 µg/mL; MIC (Enterobacter cloacae [8]): > 32 µg/mL; MIC (Enterobacter cloacae [9]): 24 µg/mL (≈ 62.6 µM)

What does the source list for `CCCCCCCCCCCCOS(=O)(=O)[O-].[Na+]` [SODIUM LAURYL SULFATE]?
MIC (Enterobacter cloacae [10]): 4100 µg/mL; MIC (Enterobacter cloacae [11]): 256 µg/mL; MIC (Enterobacter cloacae [12]): 128 µg/mL; MIC (Enterobacter cloacae [13]): 8190 µg/mL; MIC (Enterobacter cloacae [14]): 8190 µg/mL; MIC (Enterobacter cloacae [15]): 1020 µg/mL

Which results are given for `CC[n+]1c(-c2ccccc2)c2cc(N)ccc2c2ccc(N)cc21.[Br-]` [HOMIDIUM BROMIDE]?
MIC (Enterobacter cloacae [10]): 1020 µg/mL; MIC (Enterobacter cloacae [11]): 128 µg/mL; MIC (Enterobacter cloacae [12]): 64 µg/mL; MIC (Enterobacter cloacae [13]): 2050 µg/mL; MIC (Enterobacter cloacae [14]): 2050 µg/mL; MIC (Enterobacter cloacae [15]): 256 µg/mL

Which MIC (Enterobacter cloacae [1]) does the source give for `C[C@@H](O)[C@H]1C(=O)N2C(C(=O)O)=C(SCCNC=N)C[C@H]12` [IMIPENEM ANHYDROUS] here?
Its MIC is over 32 µg/mL.

What about the MIC (Enterobacter cloacae [2]) of the same compound?
Its MIC is over 32 µg/mL.

What about the MIC (Enterobacter cloacae [3]) of the same compound?
The MIC was over 32 µg/mL.

And the MIC (Enterobacter cloacae [4])?
The MIC was 6 µg/mL.

What about the MIC (Enterobacter cloacae [5]) of the same compound?
Its MIC is 24 µg/mL (≈ 80.2 µM).

What about the MIC (Enterobacter cloacae [6]) of the same compound?
The MIC was 2 µg/mL (≈ 6.68 µM).

And the MIC (Enterobacter cloacae [7])?
The MIC was 32 µg/mL.

And the MIC (Enterobacter cloacae [8])?
Its MIC is over 32 µg/mL.

What about the MIC (Enterobacter cloacae [9]) of the same compound?
The MIC was 24 µg/mL (≈ 80.2 µM).

With `C[n+]1c2cc(N)ccc2cc2ccc(N)cc21.[Cl-]` [EUFLAVINE] as the compound, how does the MIC (Enterobacter cloacae [10]) read?
The MIC was 64 µg/mL.

What about the MIC (Enterobacter cloacae [11]) of the same compound?
Its MIC is 16 µg/mL.

And the MIC (Enterobacter cloacae [12])?
The MIC was 16 µg/mL.

What about the MIC (Enterobacter cloacae [13]) of the same compound?
The MIC was 128 µg/mL.

What about the MIC (Enterobacter cloacae [14]) of the same compound?
Its MIC is 128 µg/mL.

What about the MIC (Enterobacter cloacae [15]) of the same compound?
Its MIC is 32 µg/mL.

What does the source list for GENTAMICIN?
MIC (Enterobacter cloacae [16]): 0.125 µg/mL; MIC (Enterobacter cloacae [17]): 0.094 µg/mL; MIC (Enterobacter cloacae [18]): 1 µg/mL; MIC (Enterobacter cloacae [19]): 0.125 µg/mL; MIC (Enterobacter cloacae [20]): 1 µg/mL; MIC (Enterobacter cloacae [21]): 1.5 µg/mL; MIC (Enterobacter cloacae [22]): 0.25 µg/mL

For `CN(C)c1ccc(C(=C2C=CC(=[N+](C)C)C=C2)c2ccc(N(C)C)cc2)cc1.[Cl-]` [GENTIAN VIOLET], which MIC (Enterobacter cloacae [10]) is on record?
The MIC was 1020 µg/mL.

What about the MIC (Enterobacter cloacae [11]) of the same compound?
Its MIC is 512 µg/mL.

And the MIC (Enterobacter cloacae [12])?
The MIC was 256 µg/mL.

What about the MIC (Enterobacter cloacae [13]) of the same compound?
The MIC was 4100 µg/mL.

What about the MIC (Enterobacter cloacae [14]) of the same compound?
The MIC was 4100 µg/mL.

And the MIC (Enterobacter cloacae [15])?
The MIC was 1020 µg/mL.
